Reference: ChEMBL document CHEMBL4219082, “2-Arylthio-5-iodo pyrimidine derivatives as non-nucleoside HBV polymerase inhibitors” (Bioorg Med Chem, 2018)
Activity calls are given as the source filed them. The calls are words filed in the database; no cut-off is given here.

Experiments:
[1] = Cytotoxicity against human HepG2.2.15 cells […] by MTT assay; type: cell-based, HepG2 2.2.15
Outline: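 HepG2.2.15 cells were seeded at 2×10^5 cells/mL and dosed with graded compound concentrations after 24 h. Medium with compound was refreshed at 72 h, then cells were kept a further 72 h. MTT was added for 4 h, formazan was dissolved in DMSO and absorbance read at 490 nm. The value is CC50, the concentration giving 50% cytotoxicity.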

[2] = Selectivity index, ratio of CC50 for human HepG2.2.15 cells to EC50 for HBV infected in human HepG2.2.15 cells; type: toxicity, cell-based; conditions: read-out: Ratio CC50/EC50
Outline: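 Selectivity index is calculated as CC50/EC50. CC50 comes from an MTT assay and EC50 from qRT-PCR of intracellular HBV DNA. Both use HepG2.2.15 cells dosed for two 72 h periods with a medium renewal between them.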

[3] = (§1) Inhibition of DHBV DNA polymerase derived from infected duckling liver assessed as decrease in biotin-11-dUTP incorporation using poly (A)/oligo(dT)15 as template/primer after 1 hr by ELISA; design: species or system Duck hepatitis B virus
Outline: (§2)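 Enzyme is DHBV polymerase from liver homogenate of infected ducklings. It was pelleted, and the 35% and 40% fractions of a sucrose density gradient were pooled and used at a "1/100" dilution of one liver's yield. Oligo(dT)15 primer is covalently immobilized on the plate. The mix contains 17.5 µg/ml poly(A), 8 µM dTTP, 2 µM biotin-11-dUTP, 5 mM DTT, 17 mM MgCl2, 65 µg/ml BSA, 50 mM Tris-HCl pH 8.3 and 75 mM KCl. Incubation is 1 h at 37 °C. After BSA blocking, streptavidin-alkaline phosphatase is added and PNPP signal is read after NaOH stop. Line 6 is tested at 100 µM and line 7 at 200 µM.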

Hepatitis B virus [4] = assay: Antiviral activity against HBV infected in human HepG2.2.15 cells assessed as inhibition of viral DNA levels at 20 uM […] by qRT-PCR analysis relative to control; type: functional
Outline: (§3)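 HepG2.2.15 cells were seeded at 2×10^5 cells/mL and exposed to compound 24 h later. Compound-containing medium was renewed at 72 h and cells were kept another 72 h. After a PBS wash, intracellular HBV DNA was extracted from lysates and quantified by qRT-PCR. Line 1 gives the 50% inhibitory concentration; lines 2 and 3 test single concentrations of 10 µM and 20 µM.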

Duck hepatitis B virus [5] = assay: Inhibition of DHBV DNA polymerase derived from infected duckling liver assessed as decrease in biotin-11-dUTP incorporation using poly (A)/oligo(dT)15 as template/primer at 100 uM after 1 hr by ELISA relative to control; outline: as §2
Hepatitis B virus [6] = assay: Antiviral activity against HBV infected in human HepG2.2.15 cells assessed as inhibition of viral DNA levels at 10 uM after […] by qRT-PCR analysis; type: functional, organism-based; outline: as §3
Duck hepatitis B virus [7] = assay: Inhibition of DHBV DNA polymerase derived from infected duckling liver assessed as decrease in biotin-11-dUTP incorporation using poly (A)/oligo(dT)15 as template/primer at 200 uM after 1 hr by ELISA; outline: as §2
Duck hepatitis B virus [8] = assay: as §1; outline: as §2

IC50 [3] [µM] | Compound | CC50 [1] [µM] | selectivity ratio [2] | also measured
> 200 | N#Cc1ccc(CSc2nc(C(=O)NCCCc3ccccc3)c(I)c(=O)[nH]2)cc1 | > 50 | > 30 | 
42.8 | O=c1[nH]c(SCc2ccc([N+](=O)[O-])cc2)nc(Cc2ccccc2)c1I | 52.7 | 7 | 
 | O=c1cc(Cc2cc(F)cc(F)c2)nc(SCc2ccc([N+](=O)[O-])cc2)[nH]1 |  |  | inhibition at 20 µM (Hepatitis B virus [4]): 32.9%; inhibition (Duck hepatitis B virus [5]): 16.1%
128 | N#Cc1ccc(CSc2nc(Cn3nnc4ccccc43)c(I)c(=O)[nH]2)cc1 |  |  | inhibition (Hepatitis B virus [6]): inactive
 | Nc1ccn([C@H]2CS[C@@H](CO)O2)c(=O)n1 | > 100 | > 164 | 
 | N#Cc1ccc(CSc2nc(CN3CCCCC3)c(I)c(=O)[nH]2)cc1 |  |  | inhibition (Hepatitis B virus [6]): inactive; inhibition (Duck hepatitis B virus [7]): inactive
42.9 | CC(=O)c1ccc(CSc2nc(Cc3cc(C)cc(C)c3)c(I)c(=O)[nH]2)cc1 | 78.3 | 6.4 | 
71.9 | Cc1cc(C)cc(Cc2nc(SCCc3ccc([N+](=O)[O-])cc3)[nH]c(=O)c2I)c1 | 66.6 | 6.8 | 
 | COC(=O)c1ccc(CSc2nc(Cc3cc(C)cc(C)c3)cc(=O)[nH]2)cc1 |  |  | inhibition at 20 µM (Hepatitis B virus [4]): 13.3%; inhibition (Duck hepatitis B virus [5]): 3.66%
38.8 | COC(=O)c1ccc(CSc2nc(Cc3cc(C)cc(C)c3)c(I)c(=O)[nH]2)cc1 | 64.8 | 5 | 
6.54 | O=C(O)P(=O)(O)O [FOSCARNET] |  |  | inhibition (Duck hepatitis B virus [8]): Dose-dependent effect
 | CN1CCN(C(=O)c2nc(SCc3ccc(C#N)cc3)[nH]c(=O)c2I)CC1 | > 100 | > 38 | inhibition (Duck hepatitis B virus [7]): inactive
33 | Cc1cc(C)cc(Cc2nc(SCc3ccc([N+](=O)[O-])cc3)[nH]c(=O)c2I)c1 | 39 | 5.9 | 
29.5 | O=c1[nH]c(SCc2ccc([N+](=O)[O-])cc2)nc(Cc2cc(F)cc(F)c2)c1I | > 100 | > 16 | 
56 | Cc1cc(C)cc(Cc2nc(SCCOc3ccc([N+](=O)[O-])cc3)[nH]c(=O)c2I)c1 | 96.6 | 14 | 
> 200 | N#Cc1ccc(CSc2nc(C(=O)N3CCCc4ccccc43)c(I)c(=O)[nH]2)cc1 | > 100 | > 62 | 
104 | O=c1[nH]c(SCc2ccc([N+](=O)[O-])cc2)nc(Cn2nnc3ccccc32)c1I |  |  | inhibition (Hepatitis B virus [6]): inactive
60.5 | N#Cc1ccc(CSc2nc(CN3CCc4ccccc4C3)c(I)c(=O)[nH]2)cc1 |  |  | 
35.6 | Cc1cc(C)cc(Cc2nc(SCc3ccc(C#N)cc3)[nH]c(=O)c2I)c1 | 43.2 | 6.1 | 
